# Test results as given in ChEMBL document CHEMBL4706728, “Discovery of a Highly Selective and Potent TRPC3 Inhibitor with High Metabolic Stability and Low Toxicity” (ACS Med Chem Lett, 2021).
# Calls of active or inactive are those of the source. No cut-off for these calls is given here.
# Key:
# [1] = molecular target: T1, Short transient receptor potential channel 3 (Homo sapiens, UniProt Q13507); test: Inhibition of human TRPC3 expressed in HEK293 cells assessed as inhibition of GSK170-induced current in presence of 2 mM extracellular calcium by whole cell patch-clamp method; type: cell-based
# T1 sequence (Q13507 whole entry): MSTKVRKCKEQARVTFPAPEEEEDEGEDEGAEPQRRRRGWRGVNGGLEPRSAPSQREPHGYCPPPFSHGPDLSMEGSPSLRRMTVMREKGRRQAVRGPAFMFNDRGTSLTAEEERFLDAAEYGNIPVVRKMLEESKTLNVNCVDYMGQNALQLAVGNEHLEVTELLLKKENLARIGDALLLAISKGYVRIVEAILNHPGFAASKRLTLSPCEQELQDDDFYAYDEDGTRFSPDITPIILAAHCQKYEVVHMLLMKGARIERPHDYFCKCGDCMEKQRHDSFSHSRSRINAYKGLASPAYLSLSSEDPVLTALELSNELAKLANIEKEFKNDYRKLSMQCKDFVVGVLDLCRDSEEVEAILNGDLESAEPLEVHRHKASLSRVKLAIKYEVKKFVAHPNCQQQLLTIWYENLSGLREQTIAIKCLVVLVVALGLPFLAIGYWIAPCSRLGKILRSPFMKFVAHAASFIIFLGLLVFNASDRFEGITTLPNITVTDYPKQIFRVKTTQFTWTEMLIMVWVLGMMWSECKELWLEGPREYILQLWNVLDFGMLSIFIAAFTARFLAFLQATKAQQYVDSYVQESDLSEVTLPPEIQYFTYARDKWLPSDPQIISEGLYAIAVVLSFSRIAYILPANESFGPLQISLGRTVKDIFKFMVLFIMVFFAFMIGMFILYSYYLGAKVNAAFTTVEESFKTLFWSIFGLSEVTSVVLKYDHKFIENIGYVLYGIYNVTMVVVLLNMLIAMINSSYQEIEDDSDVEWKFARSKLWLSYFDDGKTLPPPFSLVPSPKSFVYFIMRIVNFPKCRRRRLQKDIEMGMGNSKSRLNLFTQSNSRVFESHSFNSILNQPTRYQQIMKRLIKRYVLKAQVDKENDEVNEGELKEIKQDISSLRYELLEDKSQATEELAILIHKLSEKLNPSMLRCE
# Summary of the method: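 hTRPC3 in HEK293 cells, whole-cell patch clamp with 2 mM extracellular Ca2+. Currents elicited by 1 μM GSK1702934A and challenged with a range of inhibitor concentrations by perfusion. Each concentration tested on separate cells and normalized to the cell's maximum amplitude. Dose–response curve built from the data; mean ± SD.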
# [2] = molecular target: Transient receptor potential cation channel subfamily A member 1 (Homo sapiens) (UniProt O75762); test: Inhibition of human TRPA1 expressed in HEK293 cells assessed as inhibition of AITC-induced current at 10 uM by whole cell patch-clamp method; type: cell-based
# Summary of the method: (§1)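 TRP channels overexpressed in HEK293 cells (hTRPA1, rTRPV1, rTRPV4, mouse TRPC6, hTRPC7, hTRPM8). Whole-cell patch clamp with Ca2+-free solutions to avoid desensitization. Channels fully activated with high concentrations of their agonists (AITC for TRPA1, capsaicin for TRPV1, GSK1016790A for TRPV4), then 10 μM test compound perfused with agonist. Result expressed as percentage of peak current blocked; mean ± SD.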
# [3] = molecular target: Transient receptor potential cation channel subfamily V member 4 (Rattus norvegicus) (UniProt Q9ERZ8); test: Inhibition of rat TRPV4 expressed in HEK293 cells assessed as inhibition of GSK101-induced current at 10 uM by whole cell patch-clamp method; type: cell-based; summary of the method: as §1
# [4] = molecular target: T2, Short transient receptor potential channel 6 (Mus musculus) (UniProt Q61143); test: Inhibition of mouse TRPC6 expressed in HEK293 cells assessed as inhibition of GSK170-induced current at 10 uM by whole cell patch-clamp method; type: cell-based; summary of the method: as §1
# T2 sequence (whole entry): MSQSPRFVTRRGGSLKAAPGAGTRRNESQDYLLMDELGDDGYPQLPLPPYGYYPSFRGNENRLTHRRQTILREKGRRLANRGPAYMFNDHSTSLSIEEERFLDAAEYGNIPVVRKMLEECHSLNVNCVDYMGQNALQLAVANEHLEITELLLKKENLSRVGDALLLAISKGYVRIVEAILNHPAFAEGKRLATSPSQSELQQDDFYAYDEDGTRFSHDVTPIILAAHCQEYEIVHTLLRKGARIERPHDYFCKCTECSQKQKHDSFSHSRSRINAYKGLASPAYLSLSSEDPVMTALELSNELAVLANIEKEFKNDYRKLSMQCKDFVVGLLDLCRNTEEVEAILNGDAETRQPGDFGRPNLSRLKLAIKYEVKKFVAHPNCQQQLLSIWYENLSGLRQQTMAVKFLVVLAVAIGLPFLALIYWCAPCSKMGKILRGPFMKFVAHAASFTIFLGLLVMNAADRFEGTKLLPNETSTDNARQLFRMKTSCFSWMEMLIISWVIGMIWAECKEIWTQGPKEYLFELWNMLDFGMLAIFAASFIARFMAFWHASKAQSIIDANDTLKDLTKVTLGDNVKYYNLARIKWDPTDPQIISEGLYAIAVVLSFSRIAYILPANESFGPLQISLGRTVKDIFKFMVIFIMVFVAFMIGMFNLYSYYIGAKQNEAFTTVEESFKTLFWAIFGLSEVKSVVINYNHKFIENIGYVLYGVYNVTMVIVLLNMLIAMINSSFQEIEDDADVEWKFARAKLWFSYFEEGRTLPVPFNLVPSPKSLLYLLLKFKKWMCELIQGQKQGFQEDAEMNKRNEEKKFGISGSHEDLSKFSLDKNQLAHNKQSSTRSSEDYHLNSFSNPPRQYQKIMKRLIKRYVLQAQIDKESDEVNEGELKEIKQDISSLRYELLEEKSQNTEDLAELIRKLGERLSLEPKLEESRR
# [5] = Metabolic stability in human liver microsomes assessed as half life at […] measured up to 240 mins in presence of NADPH regeneration system by LC-MS analysis; type: ADME, Microsome
# [6] = Toxicity in NSG/ICR mouse assessed as body weight loss at 200 mg/kg, ip administered once daily for 5 days; type: organism-based; settings: in vivo, 120 h, dose 200 mg/kg/day, time 5 day
# Summary of the method: (§2)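 Mice (n = 5 per group) dosed at 200 mg/kg by intraperitoneal injection once daily for 5 consecutive days. Survival monitored. Body weight expressed as mean percent change ± SD relative to weight at the start of treatment (day 0), with 15% weight loss as the reference line.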
# [7] = tested on: Hippocampal neurone; test: Neuroprotective activity in Sprague-Dawley rat primary hippocampal neurons assessed as reduction in Abeta-induced dendrites damage at 0.25 to 1 uM incubated for 16 hrs by MAP2 staining based assay; type: functional, tissue-based; settings: dose 0.25-1 µM
# Summary of the method: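 Primary hippocampal neurons from E17 rat embryos, used at 14 DIV. Treated for 16 h with naturally secreted Aβ-containing 7PA2 conditioned medium (CHO medium as control), alone or with test compound at several concentrations. Neurons then immunostained for MAP2 with DAPI, and dendritic length quantified.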
# [8] = Toxicity in NSG/ICR mouse assessed as survival at 200 mg/kg, ip administered once daily for 5 days; type: organism-based; settings: in vivo, 200 mg/kg, 120 h, dose 200 mg/kg/day, time 5 day; summary of the method: as §2
# Sequence of Transient receptor potential cation channel subfamily V member 4 (Rattus norvegicus) (Q9ERZ8 whole entry): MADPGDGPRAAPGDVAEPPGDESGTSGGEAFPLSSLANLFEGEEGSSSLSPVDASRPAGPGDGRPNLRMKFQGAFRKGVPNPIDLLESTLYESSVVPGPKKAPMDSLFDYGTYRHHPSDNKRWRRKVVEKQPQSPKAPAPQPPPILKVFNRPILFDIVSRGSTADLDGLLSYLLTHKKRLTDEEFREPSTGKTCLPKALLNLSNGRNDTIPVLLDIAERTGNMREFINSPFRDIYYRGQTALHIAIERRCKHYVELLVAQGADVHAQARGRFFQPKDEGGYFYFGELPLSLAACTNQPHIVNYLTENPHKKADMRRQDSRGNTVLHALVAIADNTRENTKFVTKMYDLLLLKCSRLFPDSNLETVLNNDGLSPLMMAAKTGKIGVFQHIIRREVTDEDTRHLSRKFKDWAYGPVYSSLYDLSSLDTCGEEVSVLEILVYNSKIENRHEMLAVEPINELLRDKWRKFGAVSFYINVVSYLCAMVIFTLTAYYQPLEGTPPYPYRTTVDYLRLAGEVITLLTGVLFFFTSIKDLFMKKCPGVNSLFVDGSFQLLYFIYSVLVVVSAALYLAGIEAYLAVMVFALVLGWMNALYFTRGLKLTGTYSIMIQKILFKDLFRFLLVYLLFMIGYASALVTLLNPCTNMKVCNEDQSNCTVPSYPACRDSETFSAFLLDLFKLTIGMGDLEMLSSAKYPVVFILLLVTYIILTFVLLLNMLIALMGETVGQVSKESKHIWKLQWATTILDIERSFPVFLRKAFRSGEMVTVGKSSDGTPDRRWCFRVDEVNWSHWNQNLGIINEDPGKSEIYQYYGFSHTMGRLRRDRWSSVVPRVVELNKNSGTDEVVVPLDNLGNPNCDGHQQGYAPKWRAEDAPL
# Sequence of Transient receptor potential cation channel subfamily A member 1 (Homo sapiens) (O75762 whole entry, the tested form may be a part): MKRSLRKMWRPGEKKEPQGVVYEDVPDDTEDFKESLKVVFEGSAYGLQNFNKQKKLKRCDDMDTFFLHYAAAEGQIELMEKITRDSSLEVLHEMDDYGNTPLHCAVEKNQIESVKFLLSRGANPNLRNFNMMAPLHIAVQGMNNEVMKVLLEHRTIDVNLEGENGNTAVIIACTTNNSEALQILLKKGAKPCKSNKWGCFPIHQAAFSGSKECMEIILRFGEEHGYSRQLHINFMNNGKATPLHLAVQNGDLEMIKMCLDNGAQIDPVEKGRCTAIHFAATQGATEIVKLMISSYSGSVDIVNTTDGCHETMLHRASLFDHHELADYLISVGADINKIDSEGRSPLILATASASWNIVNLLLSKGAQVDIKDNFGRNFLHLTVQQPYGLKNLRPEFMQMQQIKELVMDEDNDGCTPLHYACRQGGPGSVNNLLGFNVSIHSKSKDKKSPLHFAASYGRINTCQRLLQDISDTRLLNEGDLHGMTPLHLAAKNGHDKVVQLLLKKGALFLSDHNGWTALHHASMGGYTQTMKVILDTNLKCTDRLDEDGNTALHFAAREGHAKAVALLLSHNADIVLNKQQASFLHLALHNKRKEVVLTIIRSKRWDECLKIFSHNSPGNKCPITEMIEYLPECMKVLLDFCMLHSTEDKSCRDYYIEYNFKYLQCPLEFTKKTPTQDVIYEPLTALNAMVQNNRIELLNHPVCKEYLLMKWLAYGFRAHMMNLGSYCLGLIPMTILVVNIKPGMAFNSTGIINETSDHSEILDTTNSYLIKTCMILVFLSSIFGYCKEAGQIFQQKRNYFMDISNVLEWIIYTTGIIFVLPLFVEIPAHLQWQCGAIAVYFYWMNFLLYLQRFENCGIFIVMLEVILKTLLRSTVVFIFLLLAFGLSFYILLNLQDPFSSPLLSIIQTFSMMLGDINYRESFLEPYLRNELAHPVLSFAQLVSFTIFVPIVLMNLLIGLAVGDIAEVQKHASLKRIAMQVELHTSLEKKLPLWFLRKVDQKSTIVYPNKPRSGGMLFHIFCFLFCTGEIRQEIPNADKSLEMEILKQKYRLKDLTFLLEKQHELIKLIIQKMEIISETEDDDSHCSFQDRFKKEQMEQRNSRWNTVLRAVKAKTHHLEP
smiles,measurement,setting,value
CCNC(=O)c1cnn(-c2ccc(-n3ccc(Cl)c(Cl)c3=O)cc2)c1C(F)(F)F,IC50,[1],430 nM
same,inhibition,[2],inactive
same,inhibition,[3],inactive
same,inhibition,[4],39%
same,half-life,[5],> 4 h
same,Activity,[6],Non-Toxic
same,Activity,[7],Active
same,Activity,[8],Non-Toxic
